Data published in ChEMBL document CHEMBL1138631, “Synthesis and amine transporter affinities of novel phenyltropane derivatives as potential positron emission tomography (PET) imaging agents” (Bioorg Med Chem Lett, 2004).

Tests used:
[1] = biological target: Sodium-dependent dopamine transporter (Homo sapiens, UniProt Q01959); experiment: Inhibition of [18F]PET binding to dopamine transporter of human brain
[2] = biological target: Sodium-dependent dopamine transporter (Rattus norvegicus, UniProt P23977); experiment: Displacement of [3H]CIT from dopamine transporter of rat striatal homogenate
Sequence of Sodium-dependent dopamine transporter (Rattus norvegicus, UniProt P23977) (P23977 whole entry): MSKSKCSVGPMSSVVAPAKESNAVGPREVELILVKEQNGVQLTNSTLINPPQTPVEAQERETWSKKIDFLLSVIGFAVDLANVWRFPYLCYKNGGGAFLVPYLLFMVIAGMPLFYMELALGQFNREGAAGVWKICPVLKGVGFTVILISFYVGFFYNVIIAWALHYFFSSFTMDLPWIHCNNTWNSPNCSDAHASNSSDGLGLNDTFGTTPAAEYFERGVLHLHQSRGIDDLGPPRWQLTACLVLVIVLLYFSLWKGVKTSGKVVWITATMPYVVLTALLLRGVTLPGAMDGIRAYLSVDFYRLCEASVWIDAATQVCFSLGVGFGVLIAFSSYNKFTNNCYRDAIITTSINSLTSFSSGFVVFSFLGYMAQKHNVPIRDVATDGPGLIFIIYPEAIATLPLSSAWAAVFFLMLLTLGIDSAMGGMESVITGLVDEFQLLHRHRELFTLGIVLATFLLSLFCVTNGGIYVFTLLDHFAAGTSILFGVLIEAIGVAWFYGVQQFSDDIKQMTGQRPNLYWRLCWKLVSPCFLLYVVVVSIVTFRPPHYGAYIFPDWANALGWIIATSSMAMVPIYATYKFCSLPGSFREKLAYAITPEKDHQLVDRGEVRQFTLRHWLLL

[3] = biological target: Sodium-dependent serotonin transporter (Rattus norvegicus, UniProt P31652); experiment: Displacement of [3H]cyanoimiprimine from serotonin transporter of rat cerebral cortical homogenate
Sequence of Sodium-dependent serotonin transporter (P31652 whole entry): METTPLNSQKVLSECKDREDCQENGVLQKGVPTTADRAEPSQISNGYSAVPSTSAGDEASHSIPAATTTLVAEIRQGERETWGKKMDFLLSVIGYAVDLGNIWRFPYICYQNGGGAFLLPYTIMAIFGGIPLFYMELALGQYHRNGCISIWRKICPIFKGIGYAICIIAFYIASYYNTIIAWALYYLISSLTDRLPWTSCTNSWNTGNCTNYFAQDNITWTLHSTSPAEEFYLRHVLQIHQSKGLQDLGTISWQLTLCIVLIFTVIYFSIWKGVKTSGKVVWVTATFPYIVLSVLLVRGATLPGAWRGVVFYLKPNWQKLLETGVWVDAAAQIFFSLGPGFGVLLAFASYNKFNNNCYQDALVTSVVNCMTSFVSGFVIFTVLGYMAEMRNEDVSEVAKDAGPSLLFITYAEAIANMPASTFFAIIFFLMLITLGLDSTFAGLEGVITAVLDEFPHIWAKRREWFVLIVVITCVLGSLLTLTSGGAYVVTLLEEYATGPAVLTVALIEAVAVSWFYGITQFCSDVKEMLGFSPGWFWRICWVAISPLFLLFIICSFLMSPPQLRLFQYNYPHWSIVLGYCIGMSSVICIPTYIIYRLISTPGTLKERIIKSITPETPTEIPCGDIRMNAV
Outline: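 Rat cerebral cortical homogenates incubated with 0.71 nM [3H]cyanoimiprimine in a radioligand competition binding assay; affinity expressed as Ki in nM.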

[4] = biological target: Monoamine transporters; serotonin & dopamine (Rattus norvegicus) (UniProt P31652+P23977); experiment: Ratio of Ki for dopamine and serotonin transporters; assay type: protein assay
Sequence of Monoamine transporters; serotonin & dopamine (Rattus norvegicus) (P23977 whole entry, looked up): as the sequence (P23977 whole entry) above
Sequence of Monoamine transporters; serotonin & dopamine (Rattus norvegicus) (P31652 whole entry, looked up): as the sequence (P31652 whole entry) above
Outline: (§1)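 Selectivity calculated as Ki at SERT or NET divided by Ki at DAT. Ki values came from radioligand competition assays with tritiated ligands selective for each transporter in rat forebrain tissue preparations. A ratio above 1.0 means preference for DAT.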

[5] = biological target: Norepinephrine transporter (Rattus norvegicus, UniProt Q9WTR4); experiment: Displacement of [3H]-nisoxetine from norepinephrine transporter of rat cerebral corticex homogenate
Sequence of Norepinephrine transporter (Q9WTR4 whole entry): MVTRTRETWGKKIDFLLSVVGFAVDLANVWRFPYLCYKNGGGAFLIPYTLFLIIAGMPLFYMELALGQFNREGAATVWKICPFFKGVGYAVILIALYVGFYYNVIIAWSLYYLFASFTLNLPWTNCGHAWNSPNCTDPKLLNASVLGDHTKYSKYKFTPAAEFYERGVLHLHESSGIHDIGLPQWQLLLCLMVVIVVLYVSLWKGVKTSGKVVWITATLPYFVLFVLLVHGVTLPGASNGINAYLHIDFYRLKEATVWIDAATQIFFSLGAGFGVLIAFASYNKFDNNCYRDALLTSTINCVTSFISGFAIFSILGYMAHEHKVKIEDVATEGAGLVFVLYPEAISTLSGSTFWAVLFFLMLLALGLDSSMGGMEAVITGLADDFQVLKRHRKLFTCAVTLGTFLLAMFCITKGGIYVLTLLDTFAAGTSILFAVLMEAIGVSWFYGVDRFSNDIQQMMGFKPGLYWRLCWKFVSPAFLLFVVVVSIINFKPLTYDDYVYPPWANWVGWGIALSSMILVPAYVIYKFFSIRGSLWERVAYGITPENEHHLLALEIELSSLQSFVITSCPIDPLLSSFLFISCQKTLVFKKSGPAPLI
Outline: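 Competition binding in rat cerebral cortical homogenates incubated with 0.35 nM [3H]nisoxetine; Ki reported in nM.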

[6] = biological target: Monoamine transporters; Norepininephrine & dopamine (Rattus norvegicus) (UniProt P23977+Q9WTR4); experiment: Ratio of Ki for dopamine and norepinephrine transporters; assay type: protein assay; outline: as §1

Sequence of Sodium-dependent dopamine transporter (Homo sapiens, UniProt Q01959) (Q01959 whole entry): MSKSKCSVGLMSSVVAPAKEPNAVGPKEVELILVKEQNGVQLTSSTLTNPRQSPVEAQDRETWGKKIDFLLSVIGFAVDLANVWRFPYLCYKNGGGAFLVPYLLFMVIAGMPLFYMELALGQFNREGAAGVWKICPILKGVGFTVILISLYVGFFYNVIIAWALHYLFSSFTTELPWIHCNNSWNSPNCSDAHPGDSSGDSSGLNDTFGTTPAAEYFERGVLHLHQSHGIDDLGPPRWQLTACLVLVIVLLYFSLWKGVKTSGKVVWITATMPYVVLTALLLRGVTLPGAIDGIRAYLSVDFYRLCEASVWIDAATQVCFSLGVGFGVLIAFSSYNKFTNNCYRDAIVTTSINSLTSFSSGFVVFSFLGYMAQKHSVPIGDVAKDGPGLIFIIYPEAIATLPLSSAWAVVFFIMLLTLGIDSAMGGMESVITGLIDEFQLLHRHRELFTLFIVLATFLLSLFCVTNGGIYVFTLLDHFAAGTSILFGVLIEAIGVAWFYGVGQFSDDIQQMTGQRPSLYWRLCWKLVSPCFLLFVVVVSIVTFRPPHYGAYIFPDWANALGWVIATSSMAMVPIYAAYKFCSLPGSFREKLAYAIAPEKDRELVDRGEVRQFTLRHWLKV

O=C(OCCF)C1C2CCC(CC1c1ccc(I)cc1)N2 (stereo not given)
Ki [1]: 5 nM
Ki [2]: 0.85 nM
Ki [3]: 0.18 nM
Selectivity [4]: 0.21

CN1C2CCC1C(C(=O)NCCF)C(c1ccc(I)cc1)C2 (stereo not given)
Ki [5]: > 10000 nM
Selectivity [6]: > 225
Ki [2]: 44.5 nM
Ki [3]: 30.8 nM
Selectivity [4]: 0.69

CN1C2CCC1C(C(=O)OCCF)C(c1ccc(I)cc1)C2 (stereo not given)
Ki [5]: 116 nM
Selectivity [6]: 125
Ki [3]: 4.02 nM
Selectivity [4]: 4.3

O=C(OCCF)C1C(c2ccc(Br)cc2)CC2CCC1N2CCCF (stereo not given)
Ki [5]: 2.03 nM
Selectivity [6]: 0.19
Ki [2]: 10.6 nM
Ki [3]: 18.3 nM
Selectivity [4]: 1.72

COC(=O)C1C(c2ccc(Br)cc2)CC2CCC1N2C (stereo not given)
Ki [5]: 15.3 nM
Selectivity [6]: 0.02
Ki [2]: 0.3 nM
Ki [3]: 4.95 nM
Selectivity [4]: 0.06

CN1C2CCC1C(C(=O)OCCF)C(c1ccc(Br)cc1)C2 (stereo not given)
Ki [5]: 280 nM
Selectivity [6]: 120
Ki [1]: 5 nM
Ki [2]: 2.33 nM
Ki [3]: 5.1 nM
Selectivity [4]: 2.19

CN1C2CCC1C(C(=O)OCCCF)C(c1ccc(Br)cc1)C2 (stereo not given)
Ki [5]: 244 nM
Selectivity [6]: 128
Ki [1]: 5 nM
Ki [2]: 1.91 nM
Ki [3]: 2.86 nM
Selectivity [4]: 1.5

CN1C2CCC1C(C(=O)NCCF)C(c1ccc(Br)cc1)C2 (stereo not given)
Ki [2]: 25.7 nM
Ki [3]: 38.7 nM
Selectivity [4]: 1.51

O=C(OCCF)C1C2CCC(CC1c1ccc(Br)cc1)N2 (stereo not given)
Ki [5]: 15.2 nM
Selectivity [6]: 26.7
Ki [1]: 5 nM
Ki [2]: 0.57 nM
Ki [3]: 0.24 nM
Selectivity [4]: 0.42

COC(=O)C1C2CCC(CC1c1ccc(Br)cc1)N2 (stereo not given)
Ki [5]: 1.02 nM
Ki [2]: 0.52 nM
Ki [3]: 0.95 nM

COC(=O)C1C(c2ccc(Br)cc2)CC2CCC1N2CCCF (stereo not given)
Selectivity [6]: 58.9
Selectivity [4]: 10.9

O=C(OCCCF)C1C2CCC(CC1c1ccc(Br)cc1)N2 (stereo not given)
Ki [5]: 8.85 nM
Selectivity [6]: 12.3
Ki [1]: 5 nM
Ki [2]: 0.72 nM
Ki [3]: 0.3 nM
Selectivity [4]: 0.42
